# HKDC1 inhibitor: inhibitors of human hexokinase HKDC1. Q2TB90. recombinant HKDC1, G6PDH/diaphorase resazurin coupled fluorescence. inhibition, % at 20 µM. 340,000 compounds, 0.16% hits. AID 493160;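 active means inhibition above about 35% when tested at 20 µM, limit read from the data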
#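 Assay system: recombinant HKDC1 hexokinase; detection: coupled resazurin fluorescence, excitation 525 nm, emission 613 nm; benchmarks: DMSO-plus-enzyme-mix negative control, buffer-substituted positive control; compound dosing: single 20 µM dose; schedule: 90 min at room temperature in dark; also added: glucose plus 1 mM ATP as hexokinase substrates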
# PfGluPho inh: PfG6PD (Plasmodium falciparum) enzyme inhibition. PfGluPho enzyme, NADPH resazurin-diaphorase fluorescence. inhibition, % at 20 µM. 350,000 compounds, 0.78% hits. AID 504690;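 active means inhibition reaching at least a set limit at 20 µM in the primary screen, cut at about 59% in these data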
# G6PDH CS: inhibits Leuconostoc G6PDH, flagging false hits in G6PDH-based assays. Purified L. mesenteroides G6PDH, diaphorase/resazurin coupled fluorescence, 45 min. inhibition, % at 5 µM. 200,000 compounds, 0.12% hits; in the data active means inhibition above about 50%
# Diaphorase inh: diaphorase inhibition or chemical oxidation counter-screen; 190,000 compounds, 0.69% hits; inhibition, % at 20 µM; diaphorase resazurin-to-resorufin fluorescence, NADH, 16 min; bacterial (C. kluyveri) enzyme, not human;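 active means primary screen inhibition at 20 µM above a set limit, cut at about 50% in these data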
#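 material = Clostridium kluyveri diaphorase enzyme | amount = 0.14 U/mL diaphorase, enzyme working solution | schedule = incubation 16 min, room temperature | detection = fluorescence of resorufin formed from resazurin, Ex 544/Em 590 nm | benchmarks = positive control minus NADH, DMSO neutral control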
# PfGluPho conf: confirmation of Plasmodium falciparum G6PD inhibitors | shares compounds with PfGluPho inh | recombinant PfGluPho, NADPH-diaphorase-resazurin fluorescence | inhibition, % at 20 µM | 2,400 compounds, 34% hits | AID 504753;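 active means inhibition of at least 50% at 20 µM in any single replicate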
# Diaph ctr 10uM: diaphorase inhibition or oxidation at 10 uM NADPH; shares compounds with PfGluPho inh; diaphorase-coupled resazurin reduction, fluorescence, NADPH 10 uM; inhibition, % at 20 µM; 820 compounds, 39% hits; AID 504862;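 active means average inhibition reaching 50% or more with the compound at 20 µM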;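 further: resorufin red fluorescence formed as diaphorase reduces resazurin using NADPH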
# Diaphorase 30uM: diaphorase inhibition or oxidation at 30 uM NADPH | shares compounds with PfGluPho inh | Diaphorase/resazurin coupled assay, resorufin fluorescence | inhibition, % at 20 µM | 820 compounds, 29% hits;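 active means inhibition averaging 50% or more, tested at 20 µM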
# Hits are given with their value; . = inactive; / = not tested or not shown. Only some compounds are listed: those with a hit (about 1.3% of all), similar ones and a draw of the others.
SMILES,HKDC1 inhibitor,PfGluPho inh,G6PDH CS,Diaphorase inh,PfGluPho conf,others
NC(=O)CN1C(=O)/C(=c2\sc3nc(=O)c(Cc4ccccc4)nn3c2=O)c2ccccc21,.,62.6,/,/,.,
COC(=O)C1=C(C)N(C)C(=O)NC1c1c(OC)ccc2ccccc12 (configuration not stated),.,.,/,/,/,
O=C(Cc1ccc(NC(=O)C2CCCN(C(=O)C3CCC3)C2)cc1)Nc1cccc(C(=O)N2CCCC2)c1 (configuration not stated),.,.,/,/,/,
Cn1cc(C2=C(c3ccc(Cl)cc3Cl)C(=O)NC2=O)c2ccccc21,.,65.9,/,/,.,
COc1cc(C(=O)/C=C/c2cccnc2)c([N+](=O)[O-])cc1OC,.,.,/,/,/,
CSc1ccccc1NC(=O)c1ccccc1,.,.,.,.,/,
CC(C)CC(=O)NC(c1cccs1)c1ccc2cccnc2c1O (configuration not stated),.,.,.,/,/,
COc1ccc(C(C)=O)c(OCC(=O)NCCC2=CCCCC2)c1,/,65.0,/,/,.,
O=C(NC(=S)NNC(=O)c1cnccn1)c1ccc(Cl)cc1,.,.,/,/,/,
O=[N+]([O-])c1c(Nc2ccc(O)cc2)cc(Cl)c2nonc12,.,60,/,/,.,
CC(C)(C)OC(=O)N1O[C@H]2CC1[C@@H]1[C@@H]2N=NN1CCc1ccncc1,.,.,/,/,/,
COc1ccc(Nc2nc(-c3ccncc3)nc3ccccc23)cc1,.,.,/,/,/,
Cc1ccccc1CCNC(=O)Cn1ccc2cc(S(=O)(=O)N3CCCC3)ccc21,.,.,/,/,/,
COc1ccccc1Nc1n[nH]c(=S)s1,.,.,.,.,/,
O=C(c1cc(C2CC2)nn1-c1ccccc1)N1CCN(S(=O)(=O)c2ccccc2)CC1,.,.,/,/,/,
Cc1cc(C)c(C)c(S(=O)(=O)Nc2ccccc2N2CCOCC2)c1C,.,65.0,/,/,.,
CC(C)(CNC(=O)c1cc(Cl)c(O)c(Cl)c1)N1CCCCC1,.,.,/,/,/,
O=C1c2ccccc2C(=O)c2c1oc(C(F)(F)F)c2C(=O)c1ccccc1,.,74.3,57.4,.,.,
COc1ccc(-c2nc3ccccc3nc2-c2ccc(OC)cc2)cc1,.,.,/,/,/,
Cc1cc(O)cc(=O)n1Cc1ccccc1,.,.,/,/,/,
CCCCOc1ccc(Cc2n[nH]c(=S)n2N)cc1,.,61,.,.,50,Diaph ctr 10uM=.;Diaphorase 30uM=.
COc1ccc2c(c1O)-c1ccccc1CCN(C)C2,.,.,.,.,/,
CCOC(=O)c1c2c(n(-c3ccc(OC)cc3)c1C)C(=O)C(=O)c1ccccc1-2,.,71.9,/,/,.,
Cc1ccn2c(Cc3ccccc3)c(-c3ccc(Br)cc3)nc2c1,/,108,/,/,.,
CC(C)Cn1c([N+](=O)[O-])nc2c1c(=O)[nH]c(=O)n2C,.,71.3,/,/,55.3,Diaph ctr 10uM=.;Diaphorase 30uM=.
SMILES,HKDC1 inhibitor,PfGluPho inh,G6PDH CS,Diaphorase inh,PfGluPho conf,others
CCOC(=O)c1c(CSc2ccccc2)n(C)c2cc(Br)c(OCC(O)CNC(CO)(CO)CO)cc12 (configuration not stated),.,61.3,.,.,.,
CCn1c(N)c(C(=O)NC)sc1=S,.,80,.,.,50,Diaph ctr 10uM=.;Diaphorase 30uM=.
Cc1ccc2c(c1)[nH]c1c(N3CCN(Cc4ccccc4)CC3)ncnc12,.,61,.,.,.,
COc1ccc(C(=O)Nc2sc3c(c2C(=O)O)CC(C)(C)OC3)cc1,.,90.7,.,.,48.4,Diaph ctr 10uM=.;Diaphorase 30uM=.
CC1(OC(=O)C2CCCC2)C(=O)C=C2C=C(c3ccsc3)N(C(CO)CO)C=C2C1=O (configuration not stated),.,66.3,/,/,.,
CN1CCN(/C=N/c2sc3c(c2C#N)CCCCC3)CC1,.,.,.,.,/,
O=C(O)c1cc(N2C(=O)C=CC2=O)cc(N2C(=O)C=CC2=O)c1,.,121,/,/,105,Diaph ctr 10uM=.;Diaphorase 30uM=.
CCn1nc(C(=O)Nc2cc(Cl)ccc2-n2cncn2)c2ccccc2c1=O,.,.,/,/,/,
Cc1cc(NC(=O)CN2C(=O)NC(c3ccccc3)(c3ccc(C)c(C)c3)C2=O)no1 (configuration not stated),.,.,/,/,/,
Oc1cc2c(cc1O)[C@H]1c3ccc(O)c(O)c3OC[C@@]1(O)C2,.,113,/,/,98,Diaph ctr 10uM=56;Diaphorase 30uM=.
Nc1c(C(=O)NCc2ccco2)sc2nc(N3CCOCC3)c3c(c12)CCCC3,.,66,.,.,.,
CCC1CCCCN1C(=O)CSc1nnc(N)s1 (configuration not stated),.,.,/,/,/,
CC(C)COC(=O)N(C)C[C@@H]1OCc2cnnn2CCCC(=O)N([C@H](C)CO)C[C@@H]1C,/,.,/,/,/,
Cc1cc(N2CCN(C(=O)c3ccco3)CC2)c2ccccc2n1,.,.,/,/,/,
C[C@@H]1CN([C@H](C)CO)C(=O)CCCn2nncc2CO[C@@H]1CN(C)S(=O)(=O)c1ccccc1F,/,.,/,/,/,
Cc1cc(C=C2C(=O)c3ccccc3C2=O)c(C)n1-c1ccc(C(=O)O)cc1,.,100.2,.,.,73.0,Diaph ctr 10uM=53.8;Diaphorase 30uM=61.0
Cn1cc(S(=O)(=O)CC(=O)Nc2ccc(Br)cc2)c2ccccc21,.,86.6,.,.,.,
COc1cc(NC(=S)NC(=O)CCc2ccccc2)cc(OC)c1,.,.,/,/,/,
O=C(COC(=O)c1ccc(F)c(S(=O)(=O)N2CCOCC2)c1)Nc1ccc2[nH]c(=O)[nH]c2c1,.,.,/,/,/,

# Screens as filed in PubChem BioAssay.
